In ChEMBL document CHEMBL5055620, “Design, Synthesis, and Structural Characterization of Lysine Covalent BH3 Peptides Targeting Mcl-1” (J Med Chem, 2021):
pIC50, pKi: −log10 of the molar value. The source made the active and inactive calls. No cut-off for these calls is given here. Non-standard residues stand in square brackets, D forms with d. Residues, ends and D or L forms follow the SMILES beside them. ξ: configuration not given here. *: point of attachment. Benzoyl(2-OMe,5-SO2F) = COc1ccc(S(=O)(=O)F)cc1C(=O)*; Benzoyl(3-SO2F) = O=C(c1cccc(S(=O)(=O)F)c1)*; Benzoyl(4-SO2F) = O=C(c1ccc(S(=O)(=O)F)cc1)*; X1 = Cc1ccc(S(=O)(=O)F)cc1C(=O)*; hSer = N[C@@H](CCO)C(=O)O; Nle = CCCC[C@H](N)C(=O)O; Dap = NC[C@H](N)C(=O)O; ξAbu = CCC(N)C(=O)O

Experiments:
[1] = biological target: T1, Induced myeloid leukemia cell differentiation protein Mcl-1 (Homo sapiens, UniProt Q07820); experiment: Inhibition of human Mcl-1 (172 to 323 residues) expressed in Escherichia coli BL21 using biotinylated-BH3 peptide as substrate measured after 2 hrs by DELFIA displacement assay
T1 sequence (Q07820 whole entry, the tested form may be a part): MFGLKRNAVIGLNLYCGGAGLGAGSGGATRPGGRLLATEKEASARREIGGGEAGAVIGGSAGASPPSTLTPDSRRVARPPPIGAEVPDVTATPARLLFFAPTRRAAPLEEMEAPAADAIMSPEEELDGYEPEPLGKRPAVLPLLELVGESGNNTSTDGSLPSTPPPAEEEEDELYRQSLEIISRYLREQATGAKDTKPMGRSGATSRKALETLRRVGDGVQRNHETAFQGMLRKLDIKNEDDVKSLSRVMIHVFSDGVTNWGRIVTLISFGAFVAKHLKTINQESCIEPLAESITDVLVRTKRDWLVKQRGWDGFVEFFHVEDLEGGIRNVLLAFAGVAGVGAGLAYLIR

[2] = biological target: T1, Induced myeloid leukemia cell differentiation protein Mcl-1; experiment: Binding affinity to human Mcl-1 assessed as covalent adduct formation by measuring increase in molecular weight at 100 uM by mass spectrometry analysis
[3] = biological target: T1, Induced myeloid leukemia cell differentiation protein Mcl-1; experiment: Inhibition of human Mcl-1 assessed as inhibition constant by DELFIA displacement assay
Outline: (§1)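 His-tagged hMcl-1 (16 nM) and Eu-N1 anti-6xHis antibody (22.2 ng/well) were pre-bound for 2 h to streptavidin wells coated with biotinylated BIM BH3 peptide (600 ng/mL). Test peptide was then added for 0–40 min at RT, followed by washing, enhancement solution and time-resolved fluorescence at ex 340/em 615 nm. kobs was taken from the slope of % inhibition versus time. Ki and kinact came from a hyperbolic fit of kobs against concentration.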

[4] = biological target: T2, Bcl-2-related protein A1 (Homo sapiens, UniProt Q16548); experiment: Inhibition of human Bfl-1 (1 to 149 residues) expressed in Rosetta-gami (DE3) using biotinylated-BH3 peptide as substrate measured after 2 hrs by DELFIA displacement assay
T2 sequence (Q16548 whole entry): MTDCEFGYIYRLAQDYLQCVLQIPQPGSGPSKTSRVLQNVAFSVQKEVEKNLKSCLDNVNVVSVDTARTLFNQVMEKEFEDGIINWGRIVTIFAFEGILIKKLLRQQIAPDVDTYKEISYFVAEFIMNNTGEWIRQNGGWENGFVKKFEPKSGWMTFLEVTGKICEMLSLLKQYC

[5] = Stability of the compound in pH 7.4 buffer assessed as half life by one-dimensional 1H-NMR analysis; type: physicochemical
[6] = Stability of the compound in pH 7.4 buffer assessed as intact compound after 3.5 hrs by one-dimensional 1H-NMR analysis; type: physicochemical; settings: read-out: Stability
[7] = biological target: T3, Bcl-2-related protein A1 (Homo sapiens) (UniProt Q16548); experiment: Binding affinity to human Bfl-1 assessed as covalent adduct formation by measuring band shift at 100 uM measured after 2 hrs by SDS-PAGE analysis
T3 sequence (whole entry): T2 sequence (Q16548 whole entry)
Outline: (§2)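 Protein (hMcl-1 His-tagged construct, or His-tagged hBfl-1 residues 1–149) at 10 μM was incubated with or without agent at 100 μM for 2 h at room temperature in 25 mM TRIS pH 7.5, 150 mM NaCl, 1 mM DTT. Samples were run on 12% Bis-Tris SDS-PAGE with MOPS running buffer and Coomassie-type stained.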

[8] = biological target: T1, Induced myeloid leukemia cell differentiation protein Mcl-1; experiment: Binding affinity to human Mcl-1 assessed as covalent adduct formation by measuring band shift at 100 uM measured after 2 hrs by SDS-PAGE analysis
Outline: as §2

[9] = biological target: T1, Induced myeloid leukemia cell differentiation protein Mcl-1; experiment: Inhibition of human Mcl-1 assessed as Kinact by DELFIA displacement assay
Outline: as §1

[10] = tested on: A549; experiment: Prevention of thermal denaturation of proteins in human A549 cells assessed as rescue of protein level at 100 uM by Western blotting analysis; type: functional, cell-based
Outline: (§3)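 Cellular thermal shift: one million A549 cells were plated overnight and treated 1 h with 1% DMSO or 100 μM agent. Cells were harvested, protease inhibitors added, and heated 3 min at various temperatures. After lysis, the supernatant was analysed by western blot for Mcl-1.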

[11] = tested on: A549; experiment: Induction of decrease in human Mcl-1 level in A549 cells measured up to 100 uM in presence of carfilzomib treated for 2 hrs by Western blot analysis; type: functional, cell-based
Outline: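 A549 cells were treated 2 h with DMSO, 50 or 100 μM agent, with or without 30 min pre-treatment with 1 μM carfilzomib. Lysates were immunoblotted for Mcl-1 and β-tubulin. Densitometry gave Mcl-1 relative to β-tubulin from two independent experiments. Significance was by one-way ANOVA with Dunnett post-test.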

[12] = biological target: T1, Induced myeloid leukemia cell differentiation protein Mcl-1; experiment: Binding affinity to human Mcl-1 in human A549 cells assessed as denaturation thermal shift at 100 uM by cellular thermal shift assay; type: cell-based
Outline: as §3

[13] = biological target: T1, Induced myeloid leukemia cell differentiation protein Mcl-1; experiment: Degradation of human Mcl-1 in A549 cells assessed as decrease in Mcl-1 protein levels with DMSO for 1 hr by spiking cell lysate assay; type: cell-based
Outline: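 A549 cells (Ham's F-12/GlutaMAX, 10% FBS, PenStrep, 0.5 μg/mL puromycin) were lysed 20 min on ice in Tris pH 7.4/Triton/deoxycholate/SDS/IGEPAL/EDTA buffer with protease and phosphatase inhibitors, then centrifuged. Protein-quantified supernatants were incubated 1 h at 37 °C with DMSO or 100 μM agent. Immunoblot used PVDF, anti-Mcl-1 and anti-β-tubulin (4 °C overnight), and ECL.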

With Ac-AIAEALRRIGDAF-NH2 as the compound, how does the pIC50 [1] read?
The pIC50 was 6.58.

With H-AIAQALRRIGDAL-OH as the compound, how does the pIC50 [1] read?
The pIC50 was 5.92.

With CC[C@H](C)[C@H](NC(=O)[C@H](CCCNC(=N)N)NC(=O)[C@H](CCCNC(=N)N)NC(=O)[C@H](CC(C)C)NC(=O)[C@H](CCO)NC(=O)[C@H](CCC(N)=O)NC(=O)[C@H](C)NC(=O)[C@H](CC(C)C)NC(=O)[C@H](C)N)C(=O)NCC(=O)N[C@@H](CC(=O)O)C(=O)N[C@@H](C)C(=O)N[C@@H](Cc1ccccc1)C(=O)O (H-ALAQ[hSer]LRRIGDAF-OH) as the compound, how does the pIC50 [1] read?
The pIC50 was 5.52.

With H-AIAQALRRIGDAY-OH as the compound, how does the pIC50 [1] read?
The pIC50 was less than 5.44.

Which Activity [2] does the source give for CC[C@H](C)[C@H](NC(=O)[C@H](CCCNC(=N)N)NC(=O)[C@H](CCCNC(=N)N)NC(=O)[C@H](CC(C)C)NC(=O)[C@H](CCC(N)=O)NC(=O)[C@H](CCC(=O)O)NC(=O)[C@H](C)NC(=O)[C@@H](NC(=O)[C@H](CNC(=O)c1cc(S(=O)(=O)F)ccc1C)NC(C)=O)[C@@H](C)CC)C(=O)NCC(=O)N[C@@H](CC(=O)O)C(=O)N[C@@H](CCCNC(=N)N)C(=O)N[C@@H](Cc1ccccc1)C(N)=O (Ac-[Dap](X1)IAEQLRRIGDRF-NH2) here?
The Activity was “Active”.

And the pKi [3]?
Its pKi is 7.43.

What about the pIC50 [1] of the same compound?
Its pIC50 is 7.72.

What about the pIC50 [4] of the same compound?
The pIC50 was less than 6.00.

And the half-life [5]?
Its half-life is greater than 3.5 h.

And the remaining at 3.5 h [6]?
The remaining at 3.5 h was greater than 80%.

And the Activity [7]?
Its Activity is “inactive”.

And the Activity [8]?
The Activity was “Active”.

What about the Kinact [9] of the same compound?
The Kinact was 1.16 min⁻¹.

And the Activity [10]?
The Activity was “inactive”.

With CCCC[C@H](NC(=O)[C@H](C)NC(=O)[C@H](CC(=O)O)NC(=O)CNC(=O)[C@@H](NC(=O)[C@H](CCCNC(=N)N)NC(=O)[C@H](CCCNC(=N)N)NC(=O)[C@H](CC(C)C)NC(=O)[C@H](C)NC(=O)[C@H](CCC(N)=O)NC(=O)[C@H](C)NC(=O)[C@@H](NC(=O)[C@H](C)N)[C@@H](C)CC)[C@@H](C)CC)C(=O)O (H-AIAQALRRIGDA[Nle]-OH) as the compound, how does the pIC50 [1] read?
Its pIC50 is 5.80.

With H-AIAEQLRRIGDAF-NH2 as the compound, how does the pIC50 [1] read?
The pIC50 was 6.50.

With CC[C@H](C)[C@H](NC(=O)[C@H](CCCNC(=N)N)NC(=O)[C@H](CCCNC(=N)N)NC(=O)[C@H](CC(C)C)NC(=O)[C@H](CCC(N)=O)NC(=O)[C@H](CCC(=O)O)NC(=O)[C@H](C)NC(=O)[C@@H](NC(=O)[C@H](CNC(=O)c1cccc(S(=O)(=O)F)c1)NC(C)=O)[C@@H](C)CC)C(=O)NCC(=O)N[C@@H](CC(=O)O)C(=O)N[C@@H](CCCNC(=N)N)C(=O)N[C@@H](Cc1ccccc1)C(N)=O (Ac-[Dap](Benzoyl(3-SO2F))IAEQLRRIGDRF-NH2) as the compound, how does the pIC50 [1] read?
Its pIC50 is 7.64.

And the pIC50 [4]?
The pIC50 was less than 6.40.

With CC[C@H](C)[C@H](NC(=O)[C@H](CCCNC(=N)N)NC(=O)[C@H](CCCNC(=N)N)NC(=O)[C@H](CC(C)C)NC(=O)[C@H](CCC(N)=O)NC(=O)[C@H](CCC(=O)O)NC(=O)[C@H](C)NC(=O)[C@@H](NC(=O)[C@H](CNC(=O)c1cc(S(=O)(=O)F)ccc1OC)NC(C)=O)[C@@H](C)CC)C(=O)NCC(=O)N[C@@H](CC(=O)O)C(=O)N[C@@H](CCCNC(=N)N)C(=O)N[C@@H](Cc1ccccc1)C(N)=O (Ac-[Dap](Benzoyl(2-OMe,5-SO2F))IAEQLRRIGDRF-NH2) as the compound, how does the Activity [2] read?
The Activity was “Active”.

What about the Activity [11] of the same compound?
The Activity was “Active”.

What about the pKi [3] of the same compound?
The pKi was 7.77.

What about the pIC50 [1] of the same compound?
Its pIC50 is 7.63.

And the pIC50 [4]?
Its pIC50 is less than 6.60.

What about the half-life [5] of the same compound?
Its half-life is greater than 3.5 h.

What about the Activity [12] of the same compound?
The Activity was “inactive”.

What about the remaining at 3.5 h [6] of the same compound?
The remaining at 3.5 h was 100%.

What about the Activity [7] of the same compound?
Its Activity is “inactive”.

What about the Activity [8] of the same compound?
Its Activity is “Active”.

What about the Kinact [9] of the same compound?
The Kinact was 0.943 min⁻¹.

What about the Activity [13] of the same compound?
Its Activity is “inactive”.

And the Activity [10]?
Its Activity is “inactive”.

With H-AIAQALRRIGDAF-OH as the compound, how does the pIC50 [1] read?
The pIC50 was 5.66.

With CC[C@H](C)[C@H](NC(=O)[C@H](CCCNC(=N)N)NC(=O)[C@H](CCCNC(=N)N)NC(=O)[C@H](CC(C)C)NC(=O)[C@H](CCC(N)=O)NC(=O)[C@H](CCC(=O)O)NC(=O)[C@H](C)NC(=O)[C@@H](NC(=O)[C@H](CNC(=O)c1ccc(S(=O)(=O)F)cc1)NC(C)=O)[C@@H](C)CC)C(=O)NCC(=O)N[C@@H](CC(=O)O)C(=O)N[C@@H](CCCNC(=N)N)C(=O)N[C@@H](Cc1ccccc1)C(N)=O (Ac-[Dap](Benzoyl(4-SO2F))IAEQLRRIGDRF-NH2) as the compound, how does the pIC50 [1] read?
Its pIC50 is 7.03.

What about the pIC50 [4] of the same compound?
The pIC50 was less than 5.30.

With H-ALAQALREIGDAR-OH as the compound, how does the pIC50 [1] read?
The pIC50 was less than 5.00.

With CCC(NC(=O)[C@H](CCC(N)=O)NC(=O)[C@H](C)NC(=O)[C@@H](NC(=O)[C@H](C)N)[C@@H](C)CC)C(=O)N[C@@H](CC(C)C)C(=O)N[C@@H](CCCNC(=N)N)C(=O)N[C@@H](CCCNC(=N)N)C(=O)N[C@H](C(=O)NCC(=O)N[C@@H](CC(=O)O)C(=O)N[C@@H](C)C(=O)N[C@@H](Cc1ccccc1)C(=O)O)[C@@H](C)CC (stereo partly specified) (H-AIAQ[ξAbu]LRRIGDAF-OH) as the compound, how does the pIC50 [1] read?
Its pIC50 is 5.89.
